According to ChEMBL document CHEMBL1128684, “The serotonin 5-HT4 receptor. 2. Structure-activity studies of the indole carbazimidamide class of agonists” (J Med Chem, 1995):

Key:
[1] = molecular target: 5-hydroxytryptamine receptor 4 (Cavia porcellus) (UniProt O70528); assay: Relative efficacy compared to serotonin(1) in 5-hydroxytryptamine 4 assay; type: functional
How it was run: (§1)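 Longitudinal muscle strips of guinea pig ileum kept in tyrode solution with 0.1 μM methylsergide. Twitch contractions (2–3 s) evoked through platinum electrodes by square-wave pulses at 0.1 Hz and 2 ms duration. Once a stable submaximal response was reached, noncumulative concentration–response curves were built for the agonists.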

[2] = molecular target: Serotonin 3 (5-HT3) receptor; assay: Antagonistic activity against 5-hydroxytryptamine 3 receptor in guinea pig ileum assay
[3] = molecular target: T1, 5-hydroxytryptamine receptor 2A (Rattus norvegicus, UniProt P14842); assay: Agonistic activity against 5-hydroxytryptamine 2A receptor in rat cortex using [3H]-ketanserin; type: tissue-based
T1 sequence (P14842 whole entry): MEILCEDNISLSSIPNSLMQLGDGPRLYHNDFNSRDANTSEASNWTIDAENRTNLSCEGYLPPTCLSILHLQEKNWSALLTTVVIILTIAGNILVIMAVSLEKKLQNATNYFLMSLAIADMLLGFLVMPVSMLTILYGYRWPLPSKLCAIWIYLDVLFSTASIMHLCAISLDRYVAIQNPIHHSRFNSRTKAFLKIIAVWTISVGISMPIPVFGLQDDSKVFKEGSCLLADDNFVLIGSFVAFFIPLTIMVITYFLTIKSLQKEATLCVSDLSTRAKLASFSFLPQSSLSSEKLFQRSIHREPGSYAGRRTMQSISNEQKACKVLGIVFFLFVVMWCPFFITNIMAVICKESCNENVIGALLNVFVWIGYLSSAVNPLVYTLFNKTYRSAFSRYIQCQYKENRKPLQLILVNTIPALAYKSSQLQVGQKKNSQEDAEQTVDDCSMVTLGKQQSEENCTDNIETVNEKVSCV
How it was run: (§2)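 Binding to rat cortex. Table footnote lists [3H]ketanserin as the radioligand.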

[4] = molecular target: 5-hydroxytryptamine receptor 4 (Cavia porcellus) (UniProt O70528); assay: 5-hydroxytryptamine 4 receptor agonistic activity was measured by twitch response enhancing activity in electrically stimulated guinea pig ileum preparation; type: functional, tissue-based; how it was run: as §1
[5] = molecular target: T1, 5-hydroxytryptamine receptor 2A; assay: (§3) Agonistic activity against 5-hydroxytryptamine 2A receptor in rat cortex using [3H]ketanserin; type: tissue-based; how it was run: as §2
[6] = molecular target: T1, 5-hydroxytryptamine receptor 2A; assay: as §3; type: functional, tissue-based

Chain of 5-hydroxytryptamine receptor 4 (Cavia porcellus) (O70528 whole entry): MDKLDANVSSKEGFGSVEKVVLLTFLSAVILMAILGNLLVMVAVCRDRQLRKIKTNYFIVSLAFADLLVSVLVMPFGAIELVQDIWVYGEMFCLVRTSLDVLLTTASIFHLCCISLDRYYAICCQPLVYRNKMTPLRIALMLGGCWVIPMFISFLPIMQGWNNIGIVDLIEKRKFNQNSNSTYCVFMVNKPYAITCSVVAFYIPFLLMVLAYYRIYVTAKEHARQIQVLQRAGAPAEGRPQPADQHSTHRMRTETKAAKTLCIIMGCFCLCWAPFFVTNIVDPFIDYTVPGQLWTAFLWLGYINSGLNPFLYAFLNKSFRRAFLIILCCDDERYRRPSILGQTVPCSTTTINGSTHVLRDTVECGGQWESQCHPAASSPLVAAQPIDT

SMILES	Relative efficacy [1]	pA2 [2]	Ki [3]	pD2 [4]	Ki [5]	Ki [6]
Cl.N/C(=N/N=C/c1c[nH]c2ccc(O)cc12)NCCc1ccc(Cl)c(Cl)c1	0.1	< 5	0.191 µM	> 10		
CCCCC/N=C(/N)N/N=C/c1c[nH]c2ccc(N)cc12	1.6			7.6		
CCCCCNC(=N)N/N=C/c1c[nH]c2ccc(O)cc12	0.9	< 5		9.3	0.224 µM	
Oc1ccc2[nH]cc(/C=N/Nc3ncc[nH]3)c2c1	1			8.2	1.62 µM	
CCCCC/N=C(/N)N/N=C/c1[nH]nc2ccc(OC)cc12	0			< 4		
CCCCCCCN(C)C(=N)N/N=C/c1c[nH]c2ccc(O)cc12	1.6			8	2.34 µM	
CCCCCN(C)C(=N)N/N=C/c1c[nH]c2ccc(O)cc12	0.3			7.7		
CN(/N=C/c1c[nH]c2ccc(O)cc12)C(=N)N	0.5			5.8		
CCCCC/N=C(/N)N/N=C/c1c[nH]c2ccccc12	0.1			< 6		
CCCCC/N=C(/N)N/N=C/c1c[nH]c2ccc(OC(=O)N(C)C)cc12	0.7			< 7		
Oc1ccc2[nH]cc(/C=N/NC3=NCCN3)c2c1	0.7			7.3		
Oc1ccc2[nH]cc(/C=N/Nc3ccccn3)c2c1	0.8			6.1		
CCCCC/N=C(/N)N/N=C/c1c[nH]c2ccc(OCCOC)cc12	0.7			6.6		
CCCCC/N=C(/N)N/N=C/c1c[nH]c2ccc(OCc3ccccc3)cc12	1.8			< 6		
Oc1ccc2[nH]cc(/C=N/NC3=NCCC3)c2c1	1			7.1		
CCCCC/N=C(/N)N/N=C/c1[nH]nc2ccc(O)cc12	0			< 4		
Cl.N=C(N)N/N=C/c1c[nH]c2ccc(O)cc12	1.5	< 5		8.8		0.24 µM
CCCCC/N=C(/N)N/N=C/c1c[nH]c2ccc(OCC(=O)N(C)C)cc12	1.4			7.3		
N/C(=N/N=C/c1c[nH]c2ccc(O)cc12)NCCc1ccccc1	1			9.1		
CCCCC/N=C(/N)N/N=C/c1c[nH]c2ccc(O)nc12	0.9			7.8	1.35 µM	
CCCCCCCCNC(=N)N/N=C/c1c[nH]c2ccc(O)cc12	0			< 4		
CCCCC/N=C(/N)N/N=C/c1c[nH]c2ccc(OCC)cc12	0.1			< 7		
CN1CCN=C1N/N=C/c1c[nH]c2ccc(O)cc12	0			< 4		
N/C(=N/N=C/c1c[nH]c2ccc(O)cc12)NCCCc1ccccc1	0.4			8.5		
N/C(=N/N=C/c1c[nH]c2ccc(O)cc12)NCCNC(=O)c1ccccc1	0.5			8.5		
CCCCC/N=C(/N)N/N=C/c1c[nH]c2ccc(NS(C)(=O)=O)cc12	0			< 4		
N/C(=N/N=C/c1c[nH]c2ccc(O)cc12)NCCCO	0.7			7.7		
CCCCC/N=C(/N)N/N=C/c1c[nH]c2ccc(OCC=C(C)C)cc12	2.2	< 5		8.15	6.31 µM	

Now from value to compound, other results behind:

Relative efficacy [1]	pA2 [2]	Ki [3]	pD2 [4]	Ki [5]	SMILES	Ki [6]
0.5			8.5		N/C(=N/N=C/c1c[nH]c2ccc(O)cc12)NCCc1ccccc1Cl	
0.5			7		CCCCC/N=C(/N)N/N=C/c1c[nH]c2ccc(OC(=O)c3ccccc3)cc12	
1			7.4		CCCCC/N=C(/N)N/N=C/c1c[nH]c2ccc(OCCO)cc12	
0.5			6.5		Oc1ccc2[nH]cc(/C=N/NC3=NCCS3)c2c1	
0.7			7.5		CCCCC/N=C(/N)N/N=C/c1c[nH]c2ccc(OCOC)cc12	
0.5			8.9		COc1cccc(CCNC(=N)N/N=C/c2c[nH]c3ccc(O)cc23)c1	
			< 7		CCCCC/N=C(/N)N/N=C/c1csc2ccc(O)cc12	
0			< 4		CCCCC/N=C(/N)N/N=C/c1c[nH]c2ccc(OC(=O)CCCCC)cc12	
0.5			6.1		CCCCC/N=C(/N)N/N=C/c1csc2ccc(OC)cc12	
1			7.1		CCCCC/N=C(/N)N/N=C/c1c[nH]c2ccc(OC)nc12	
0.5			8.5		N/C(=N/C(=O)NC1CCCCC1)N/N=C/c1c[nH]c2ccc(O)cc12	
0.3			7.6		CCCCC/N=C(/N)N/N=C/c1c[nH]c2ccc(OCCN(C)C)cc12	
0.2			6.9		CCCCCNC(=N)N/N=C/c1c[nH]c2ccc(OC)cc12	
0.5	< 5	2.51 µM	6.8		CCCCC/N=C(/N)N/N=C/c1c[nH]c2ccc(OC(C)C)cc12	
0.8			5.9		CCCCC/N=C(/N)N/N=C/c1c[nH]c2ccc(OCCC(C)C)cc12	
1			7.7		CCCC(=O)/N=C(/N)N/N=C/c1c[nH]c2ccc(O)cc12	
			< 5.5		CCCCC/N=C(/N)N/N=C/c1c[nH]c2ccc([Si](C)(C)C)cc12	
0.2			8.4		N/C(=N/N=C/c1c[nH]c2ccc(O)cc12)NCCc1ccc(Cl)cc1	
